ChEMBL document CHEMBL1949585, “Design, synthesis and evaluation of telomerase inhibitory, hTERT repressing, and anti-proliferation activities of symmetrical 1,8-disubstituted amidoanthraquinones” (Eur J Med Chem, 2012)

Columns and labels:
[1] = Cytotoxicity against human H1299 cells assessed as cell growth at 1 uM after 48 hrs by MTT assay; type: functional; settings: NCI-H1299, 48 h, read-out: Activity
Summary of the method: (§1)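 H1299 non-small lung cancer cells were grown in RPMI 1640 with 10% FBS and penicillin/streptomycin at 37 °C in 5% CO2. About 2×10³ cells were seeded per well and held 24 h, then washed with PBS and given fresh medium. Compound, freshly dissolved in DMSO and diluted in complete medium, was added for 48 h. MTT was read at 550 nm after SDS/DMF lysis at 37 °C for 16 h. Values are from three experiments, untreated = 100%, ±SD.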

[2] = Cytotoxicity against human H1299 cells assessed as cell growth at 10 uM after 48 hrs by MTT assay; type: functional; settings: NCI-H1299, 48 h, read-out: Activity; summary of the method: as §1
[3] = Cytotoxicity against human H1299 cells assessed as cell growth at 100 uM after 48 hrs by MTT assay; type: functional; settings: NCI-H1299, 48 h, read-out: Activity; summary of the method: as §1
[4] = Inhibition of human TERT expression in H1299 cells at 1 uM after 24 hrs by secreted alkaline phosphatase reporter gene assay relative to control; values are per cent of control; settings: NCI-H1299
[5] = Inhibition of human TERT expression in H1299 cells at 10 uM after 24 hrs by secreted alkaline phosphatase reporter gene assay relative to control; values are per cent of control; settings: NCI-H1299
[6] = Inhibition of human TERT expression in H1299 cells at 100 uM after 24 hrs by secreted alkaline phosphatase reporter gene assay relative to control; values are per cent of control; settings: NCI-H1299

Row | SMILES | growth at 1 µM [1] | growth at 10 µM [2] | growth at 100 µM [3] | level, % of control [4] | level, % of control [5] | level, % of control [6]
1 | COC(=O)[C@@H](NCC(=O)Nc1cccc2c1C(=O)c1c(NC(=O)CN[C@H](C(=O)OC)C(C)C)cccc1C2=O)C(C)C | 99% | 90% | 86% | 100% | 49% | 0%
2 | CCN(CC)CCC(=O)Nc1cccc2c1C(=O)c1c(NC(=O)CCN(CC)CC)cccc1C2=O | 97% | 30% | 4% | 99% | 35% | 0%
3 | COC(=O)CN(C)CC(=O)Nc1cccc2c1C(=O)c1c(NC(=O)CN(C)CC(=O)OC)cccc1C2=O | 71% | 88% | 46% | 106% | 95% | 73%
4 | COc1cccc2c1C(=O)c1c(O)c3c(c(O)c1C2=O)C[C@@](O)(C(=O)CO)C[C@@H]3O[C@H]1C[C@H](N)[C@H](O)[C@H](C)O1 [DOXORUBICIN] | 17% | 0% | 0% | 33% | 13% | 5%
5 | CC(C)CNCC(=O)Nc1cccc2c1C(=O)c1c(NC(=O)CNCC(C)C)cccc1C2=O | 53% | 44% | 28% | 110% | 86% | 77%
6 | COC(=O)[C@@H](C)NCC(=O)Nc1cccc2c1C(=O)c1c(NC(=O)CN[C@H](C)C(=O)OC)cccc1C2=O | 56% | 50% | 10% | 83% | 74% | 66%
7 | COC(=O)[C@H](COC(C)(C)C)NCC(=O)Nc1cccc2c1C(=O)c1c(NC(=O)CN[C@@H](COC(C)(C)C)C(=O)OC)cccc1C2=O | 127% | 128% | 91% | 98% | 94% | 98%
8 | COC(=O)[C@H](NCC(=O)Nc1cccc2c1C(=O)c1c(NC(=O)CN[C@@H](C(=O)OC)C(C)C)cccc1C2=O)C(C)C | 88% | 80% | 58% | 91% | 95% | 45%
9 | CCCN(C)CC(=O)Nc1cccc2c1C(=O)c1c(NC(=O)CN(C)CCC)cccc1C2=O | 108% | 108% | 97% | 85% | 87% | 45%
10 | CCN(C)CC(=O)Nc1cccc2c1C(=O)c1c(NC(=O)CN(C)CC)cccc1C2=O | 100% | 101% | 73% | 102% | 95% | 20%
11 | CN(C)CC(=O)Nc1cccc2c1C(=O)c1c(NC(=O)CN(C)C)cccc1C2=O | 72% | 61% | 57% | 93% | 96% | 84%
12 | CCN(C)CCC(=O)Nc1cccc2c1C(=O)c1c(NC(=O)CCN(C)CC)cccc1C2=O | 96% | 23% | 12% | 110% | 19% | 0%
13 | COC(=O)[C@H](C)NCC(=O)Nc1cccc2c1C(=O)c1c(NC(=O)CN[C@@H](C)C(=O)OC)cccc1C2=O | 98% | 104% | 96% | 99% | 93% | 67%
14 | CNCCC(=O)Nc1cccc2c1C(=O)c1c(NC(=O)CCNC)cccc1C2=O | 117% | 107% | 33% | 101% | 97% | 22%
15 | O=C(CNCc1cccc(C(F)(F)F)c1)Nc1cccc2c1C(=O)c1c(NC(=O)CNCc3cccc(C(F)(F)F)c3)cccc1C2=O | 97% | 93% | 93% | 75% | 84% | 33%
16 | CC(C)CNCCC(=O)Nc1cccc2c1C(=O)c1c(NC(=O)CCNCC(C)C)cccc1C2=O | 73% | 4% | 0% | 96% | 29% | 0%
17 | COC(=O)[C@@H](NCC(=O)Nc1cccc2c1C(=O)c1c(NC(=O)CN[C@H](C(=O)OC)c3ccccc3)cccc1C2=O)c1ccccc1 | 77% | 59% | 18% | 97% | 74% | 42%
18 | COC(=O)[C@@H]1CCCN1CC(=O)Nc1cccc2c1C(=O)c1c(NC(=O)CN3CCC[C@H]3C(=O)OC)cccc1C2=O | 88% | 104% | 93% | 87% | 59% | 8%
19 | CCCN(CCC)CCC(=O)Nc1cccc2c1C(=O)c1c(NC(=O)CCN(CCC)CCC)cccc1C2=O | 94% | 99% | 22% | 100% | 100% | 4%
20 | O=C(CCNCc1cc(F)cc(F)c1)Nc1cccc2c1C(=O)c1c(NC(=O)CCNCc3cc(F)cc(F)c3)cccc1C2=O | 93% | 87% | 6% | 98% | 100% | 3%
21 | O=C1c2c(O)ccc(O)c2C(=O)c2c(NCCNCCO)ccc(NCCNCCO)c21 [MITOXANTRONE] | 23% | 0% | 0% | 20% | 9% | 7%
22 | COC(=O)[C@H](CCSC)NCC(=O)Nc1cccc2c1C(=O)c1c(NC(=O)CN[C@@H](CCSC)C(=O)OC)cccc1C2=O | 99% | 78% | 60% | 105% | 94% | 24%
23 | CCNCC(=O)Nc1cccc2c1C(=O)c1c(NC(=O)CNCC)cccc1C2=O | 106% | 87% | 17% | 103% | 92% | 2%
24 | CN(C)CCCNCCC(=O)Nc1cccc2c1C(=O)c1c(NC(=O)CCNCCCN(C)C)cccc1C2=O | 122% | 105% | 21% | 95% | 95% | 20%
25 | CN(C)CCC(=O)Nc1cccc2c1C(=O)c1c(NC(=O)CCN(C)C)cccc1C2=O | 93% | 24% | 11% | 87% | 20% | 0%
26 | COC(=O)[C@H](CC(C)C)NCC(=O)Nc1cccc2c1C(=O)c1c(NC(=O)CN[C@@H](CC(C)C)C(=O)OC)cccc1C2=O | 112% | 102% | 96% | 101% | 101% | 88%
